# KCNK3 block: human KCNK3 channel inhibitors, primary screen, CHO cells, FluxOR thallium flux, B-score. actives 0.84% (n = 340,000). FluxOR fluorescence; stronger effect = lower value. B-score at 10 µM;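 active = B-score under library mean minus 4 SD, starting fluorescence ratio at most library mean plus 5 SD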;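 note: more negative B-score means stronger inhibition of thallium flux through KCNK3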
# Kir21 inh: inhibitors of mouse Kir2.1 inward-rectifier potassium channel; Inward rectifier potassium channel 2 (Mus musculus), P35561; HEK293-Kir2.1, FluxOR thallium flux fluorescence; stronger effect = lower value; B-score at 10 µM; actives 0.85% (n = 310,000);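 active = fluorescence ratio B-score at or below minus 3 SD of library scores, with starting-brightness B-score within 2 SD, cut at about -4.2 in these data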;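 note: channel flux triggered by added potassium and thallium sulfate stimulus; B-score of peak minus minimum fluorescence over baseline after thallium stimulus; more negative B-score means stronger Kir2.1 block with less thallium influx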
# hERG protect: hERG rescue from dofetilide block, primary screen, cell-based, CHO-hERG, FluxOR thallium flux, dofetilide IC70. dofetilide IC70 present. Voltage-gated inwardly rectifying potassium channel KCNH2 (Homo sapiens), Q12809. actives 0.51% (n = 310,000). activation (rescue from dofetilide block), less the hit threshold, % at 10 µM. AID 1511, 2009;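 active = activation above the mean of controls blocked by dofetilide plus 5 SD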;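 note: thallium influx through hERG after potassium depolarization seen as dye fluorescence rise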
# KCNQ1 block: inhibitors of human KCNQ1 channel, primary screen, cell-based, thallium flux, high-throughput; CHO-K1 KCNQ1, FluxOR thallium flux fluorescence; stronger effect = higher value; B-score at 10 µM; Potassium voltage-gated channel subfamily KQT member 1 (Homo sapiens), P51787; actives 1.3% (n = 310,000);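 active = compounds whose thallium flux B-score, printed positive for inhibition, exceeds three library SD while starting fluorescence stays within three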;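 note: channel opened by potassium depolarization with thallium stimulus after 20 min compound exposure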
# KCNQ1 act: potentiators or activators of KCNQ1 channel, primary screen, cell-based, thallium flux, high-throughput; Potassium voltage-gated channel subfamily KQT member 1 (Homo sapiens), P51787; CHO-K1 KCNQ1, thallium flux FluxOR fluorescence; stronger effect = higher value; B-score at 10 µM; actives 0.35% (n = 310,000); AID 2648, 2010;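 active = fluorescence ratio B-score, a plate-corrected score, at least three library SD, with initial intensity B-score within 5 SD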
#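 Medium – assay buffer, equal DMSO in all wells · Material – CHO-K1 cell line with stable KCNQ1 potassium channel expression · Signal – kinetic FluxOR thallium fluorescence, 10-s 1-Hz baseline, 110-s post-stimulus read · Compound – single concentration per compound, DMSO matched to controls · Schedule – 37 °C overnight plating, 90-min dark dye load, 20-min compound pretreatment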
# KCNK9 inh: KCNK9 potassium channel inhibitors, primary screen, HEK293 cells, thallium flux; B-score at 10 µM; AID 488922, 2010; Potassium channel subfamily K member 9 (Homo sapiens), Q9NPC2; FluxOR thallium flux fluorescence; stronger effect = lower value; actives 1.2% (n = 310,000);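 active = ratio B-score over 3 SD below the library mean, with starting fluorescence within 5 SD of its mean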;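 note: negative B-score means less thallium flux so channel inhibition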
# Target sequence (Q9NPC2 whole entry, looked up): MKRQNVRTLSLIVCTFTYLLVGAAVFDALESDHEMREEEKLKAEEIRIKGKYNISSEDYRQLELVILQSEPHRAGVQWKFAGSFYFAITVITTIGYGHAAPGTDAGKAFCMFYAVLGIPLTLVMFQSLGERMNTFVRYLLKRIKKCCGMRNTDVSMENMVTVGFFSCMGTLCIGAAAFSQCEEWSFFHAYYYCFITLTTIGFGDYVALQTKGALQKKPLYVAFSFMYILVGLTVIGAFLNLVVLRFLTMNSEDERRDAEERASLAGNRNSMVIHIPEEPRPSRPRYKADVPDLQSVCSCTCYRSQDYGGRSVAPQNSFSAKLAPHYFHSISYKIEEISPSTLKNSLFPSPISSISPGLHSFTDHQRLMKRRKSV
# KCNK9 inh conf: KCNK9 potassium channel inhibitors, confirmation, HEK293 cells, thallium flux, duplicate; shares compounds with KCNK9 inh; FluxOR thallium flux fluorescence; inhibition, % at 10 µM; actives 43% (n = 4,900); AID 492992, 2010;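 active = thallium signal inhibited by more than 5 SD of the compound-free buffer control wells, on both duplicate plates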
# Kir2-1 spec: mouse Kir2.1 channel inhibition, confirmation, selectivity assay for KCNK9 modulator project, cell-based, HEK293, thallium flux | shares compounds with KCNK9 inh | actives 4% (n = 4,900) | AID 492993, 2010 | Kir2.1 cells, FluxOR thallium flux fluorescence | inhibition, % at 10 µM;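 active = thallium signal drop more than 5 SD beyond the mean of the no-compound control wells, seen in both duplicate plates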;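 note: signal is fluorescence rise after thallium addition divided by baseline fluorescence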
# KCNK9 uninduced: thallium flux in non-induced HEK293 cells, confirmation, counter-screen for KCNK9 inhibitor project, cell-based, second counter screen, non-induced KCNK9-HEK293 | actives 40% (n = 4,900) | shares compounds with KCNK9 inh | FluxOR thallium flux | inhibition, % at 10 µM;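 active = thallium signal drop beyond 5 SD of the untreated control mean, on both duplicate plates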
# A number is an active result; 0 = inactive; - = not tested or not shown. The list is not random: actives were taken first. Their share in the collection is about 3.7%.
SMILES,KCNK3 block,Kir21 inh,hERG protect,KCNQ1 block,KCNQ1 act,KCNK9 inh,KCNK9 inh conf,Kir2-1 spec,KCNK9 uninduced
O=C(c1ccco1)N1CCCN(Cc2nc(-c3ccc4c(c3)OCO4)no2)CC1,0,0,0,0,0,0,-,-,-
O=C(c1cccnc1)C1CCCN(Cc2nc(Cc3ccccc3F)no2)C1 (stereo not drawn),0,0,0,0,0,0,-,-,-
COc1ccc(Cl)cc1NC(=O)C1(c2cccs2)CCOCC1,0,0,0,0,0,0,-,-,-
CC(OC(=O)c1n[nH]c2ccccc12)C(=O)NC1CCCCC1C (stereo not drawn),0,-,-,-,-,-,-,-,-
Cc1cc(C)cc(NC2=CC(=O)CC(c3ccco3)C2)c1 (stereo not drawn),0,0,0,0,0,-12,37%,0,24%
Cc1cc(NC(=O)CSc2ccnc(=O)[nH]2)no1,0,0,0,0,0,0,-,-,-
COc1ccc(O)c(C(=O)c2cc(C#N)c(=O)n(-c3ccc(Cl)cc3)c2)c1,0,0,0,0,0,0,-,-,-
Cc1ccccc1N1CCN(C2CCCN(C(=O)c3ccc(Cl)s3)C2)CC1 (stereo not drawn),0,0,0,0,0,0,0,0,0
COc1ccc(C(=O)CSc2nc(C(C)(C)C)nc3ccccc23)cc1,0,0,0,0,0,-10,46%,35%,30%
Cc1cc(Cl)ccc1C(=O)C1CCCN(C(=O)c2ccoc2)C1 (stereo not drawn),0,0,0,0,0,0,0,0,0
O=C(CCSc1ccc(Cl)c(Cl)c1)NC12CC3CC(CC(C3)C1)C2,0,0,0,0,0,0,0,0,0
CN(C)CCNC(=O)c1onc(CSc2ccc(F)cc2)c1C(=O)NCCN(C)C,0,0,0,0,0,0,-,-,-
CCC(C(=O)Nc1cc(F)ccc1F)n1nc(C)c2c(C)n(-c3ccc(C)cc3)nc2c1=O (stereo not drawn),0,0,0,0,0,0,-,-,-
COc1ccc2c(c1)CCc1cn3nc(C)cc3nc1-2,0,0,0,0,0,0,0,0,0
Cc1cccnc1NC(=O)c1cccc(NC(=O)CC2SC(N3CCCCC3)=NC2=O)c1 (stereo not drawn),0,-,-,-,-,-,-,-,-
Cc1ccc(Cn2ccsc2=NC(=O)COC(=O)c2ccc(O)cc2O)cc1,0,0,0,0,0,0,-,-,-
COCc1ccc(C(=O)N2CCCC(C(=O)c3ccc(Cl)cc3C)C2)o1 (stereo not drawn),0,0,0,0,0,0,0,0,0
O=C(N/N=C/c1cccs1)c1cc(-c2cccc3ccccc23)n[nH]1,0,0,0,0,0,-13,54%,0,32%
CC1CN(C(=O)COC(=O)Cc2c(Cl)cccc2Cl)CC(C)O1 (stereo not drawn),0,-,-,-,-,-,-,-,-
O=S1(=O)c2ccccc2Nc2ccccc21,0,0,0,0,0,0,-,-,-
Cc1ccc(Cl)cc1N1CCN(C(=O)CN(c2ccccc2)S(=O)(=O)N(C)C)CC1,0,0,0,0,0,-9,28%,0,34%
COn1c2c(c3c4no[n+]([O-])c4ccc31)CCCC2,0,0,0,0,0,0,-,-,-
C=CCc1ccc(OCCCOc2ccc(C)c(C)c2)c(OC)c1,0,0,0,0,0,0,0,0,0
CSCCC(NS(=O)(=O)c1ccc(C)cc1)C(=O)N1CCN(C(c2ccccc2)c2ccccc2)CC1 (stereo not drawn),0,0,0,0,0,-9.4,35%,0,32%

# Assay outcomes as filed in PubChem.
